Here are results for 4 compounds from publication PMC7919060 (ACS chemical neuroscience, 2020).

Molecules are shown by their SMILES. Structures can show the parent of a compound that is named as a salt. Where two headings read alike, the source gives them in different places.

The nature of data set [1]: Mouse pharmacokinetics, single IP dose 10 mg/kg. The format is in vivo, CD-1 mice.
Data set [2] deals with MDR1-MDCK cell monolayer. The data set is described as follows: Permeability and efflux in MDR1-MDCK cell monolayer. The class given is in vitro ADME.
Data set [3] concerns brain GlcCer. To be noted: normal mice, 60 mg/kg; cited from earlier work.
Data set [4] in a line: Stability to mouse liver microsomes. Particulars: CD-1, mouse, pH 7.4. The class given is in vitro ADME. Put shortly: (§1)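 Test compound at 1 μM with 0.5 mg/mL liver microsomes (CD-1 mouse or human), 1.7 mM β-NADPH, 0.1 M phosphate pH 7.4, 3.3 mM MgCl₂, 37 °C, final DMSO <0.1%. Aliquots at 0–60 min (seven points) were quenched in cold acetonitrile with internal standard. Parent remaining was measured by LC-MS/MS. Half-life was taken from ln(remaining) versus time.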

Data set [5] has as its system P-glycoprotein (MDR1). The data set is described as follows: Permeability and efflux in MDR1-MDCK cell monolayer. The class given is in vitro ADME. To be noted: dog, MDCK-MDR1.
A short description of data set [6]: Stability to human liver microsomes. Particulars: pH 7.4. The class given is in vitro ADME. Put shortly:
as §1
For orientation: Liver microsomes are a subcellular fraction often used to study metabolism.

The subject of data set [7] is brain GlcCer and GlcSph. The format is in vivo, D409V/D409V mice of C57BL/6 background. To be noted: CBE mice. Summed up:
(§2)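 Gba D409V/D409V mice (C57BL/6 background) received CBE 25 mg/kg IP daily for 14 days from postpartum day 15. Test compound (10 mg/kg qd IP, citrate-saline) or buffer alone was coadministered; 8–11 mixed-gender mice per group. Sacrifice was 2 h after final dose. Brain GlcCer and GlcSph were separated from galactosyl analogues and quantified by LC-MS/MS. Values were normalised to tissue weight (pmol/mg) relative to vehicle controls; Student's t test.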

The format of data set [8] is in vivo, D409V/D409V mice of C57BL/6 background. To be noted: both, C57BL/6 (Gba D409V/D409V), mouse, ip, 10 mg/kg. Summed up:
as §2

Data set [9] deals with brain GlcCer. The data set is described as follows: In vivo reduction of brain glucosylceramide in normal mice. Particulars: normal C57BL/6 mice, IP. Put shortly:
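Female or male C57BL/6 mice, 6–8 weeks old, on regular chow, given test compound or vehicle IP daily for 3 days. Injection volume was 1% of body weight. Two dose-response runs were done: 30, 10, 1 mg/kg and 1.0–0.03 mg/kg. Whole brain was homogenised in sucrose buffer, then chloroform/methanol extracted and subjected to alkaline methanolysis. Extract was normalised to 2 μmol phospholipid phosphate. GlcCer was quantified by HPTLC against standards.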

Setting [10] is: mouse, IP, 10 mg/kg, single dose.

Turning to `O=C(CC1Cc2ccccc2C1)N[C@H](CN1CCCC1)[C@H](O)c1ccc2c(c1)OCCO2` [Compound 2], in [1] (setting [10]), the “brain AUC” value turned out to be 36 ng·h/g, the “cumulative B/P ratio (brain AUC/plasma AUC)” value is recorded as 0.11 and the “plasma AUC” value was determined as 317 ng·h/mL. Further, the efflux ratio (in general, the permeability from basolateral to apical divided by that in the opposite direction, in the common usage) in data set [2] (MDR1-MDCK cell monolayer) stood at 298. In [2] (MDR1-MDCK cell permeability), the “Papp A-B” value was 0.14 ×10⁻⁶ cm/s and the “Papp B-A” value is 40.8 ×10⁻⁶ cm/s. Further, the “reduction in brain GlcCer” value in data set [3] is reported as 17%.
Take `CC(C)(NC(=O)O[C@@H]1CN2CCC1CC2)c1csc(-c2ccc(F)cc2)n1` [Compound 3, reference compound]: the half-life (commonly the time in which the quantity being followed falls by half) at 1 μM in data set [4] is above 60 min. Further, the exposure (AUC) – broadly, the area under the concentration-time curve, a measure of exposure – in data set [1] (female, CD-1, mouse, plasma, ip, 10 mg/kg) was 7160 ng·h/mL. The “brain AUC” value in data set [1] (setting [10]) was 6188 ng·h/g. Further, in data set [5], the Papp A→B – broadly, how fast a substance crosses the layer from the apical side – stood at 0.58 ×10⁻⁶ cm/s and the Papp B→A (in general, the apparent permeability from the basolateral to the apical side of a cell layer) came out at 49 ×10⁻⁶ cm/s. The compound further displayed a half-life at 1 μM in data set [6] above 60 min. Moreover, in [7] (IP 10 mg/kg qd for 14 days), the “reduction in brain GlcCer” value is 26% and the “reduction in brain GlcSph” value worked out at 35%. In addition, in data set [8] (brain), the concentration at 2 h was 493 ng/g. The compound further showed a concentration at 2 h in [8] (spleen) of 4570 ng/g.
On to `O=C(CC1Cc2ccccc2C1)N[C@H](CN1CCCC1)[C@H](O)c1ccc(OC(F)(F)F)cc1` [Compound 17, 2-(2,3-Dihydro-1H-inden-2-yl)-N-((1R,2R)-1-hydroxy-3-(pyrrolidin-1-yl)-1-(4-(trifluoromethoxy)phenyl)propan-2-yl)acetamide], for which, in data set [4], the half-life at 1 μM was found to be 37 min. Moreover, in data set [1] (setting [10]), the “brain AUC” value is 1046 ng·h/g. Also, the “increase in overall brain exposure vs 2” value in data set [1] (mouse, IP, 10 mg/kg, brain AUC relative to 2) is around 30 fold. The “total brain exposure (AUC) as percentage of that of Genz-682452” value in data set [1] (mouse, single 10 mg/kg IP dose) is listed as “about 20%”. In data set [5], the Papp A→B worked out at 0.95 ×10⁻⁶ cm/s and the Papp B→A is 56.6 ×10⁻⁶ cm/s. In addition, the “reduction in brain GlcCer” value in data set [9] (1 mg/kg for 3 days) is “about 34%”. Moreover, the “reduction in brain GlcCer (printed as negative change)” value in data set [9] (30 mg/kg for 3 days) is −41%. In data set [7] (IP 10 mg/kg qd for 14 days), the “reduction in brain GlcCer” value came to 19% and the “reduction in brain GlcSph” value is given as 39%. Moreover, the “effect on brain levels of galactosylceramide and galactosylsphingosine” value in data set [7] (selectivity vs galactosylceramide synthase, data not shown) is on record as “lack of effect”. In [8] (brain), this compound gave a concentration at 2 h of 134 ng/g. The concentration at 2 h in data set [8] (spleen) turned out to be 4880 ng/g.
For `CCCCCCCC(=O)N[C@H](CN1CCCC1)[C@H](O)c1ccc2c(c1)OCCO2` [eliglustat, eliglustat tartrate, reference compound], in [6], the half-life at 1 μM worked out at 12.5 min. In data set [7] (IP 10 mg/kg qd for 14 days), the “activity on brain glycosphingolipids in CBE mouse assay” value was “inactive”.
